PolyA inhibitor – inhibitors of polyadenylation in S. cerevisiae. S. cerevisiae SKY197-pL101 polyadenylation reporter, beta-gal luminescence; efflux-impaired pdr1/pdr3 knockout yeast; score 100 = 6 SD above DMSO. activity score, % at 12 µM. 300,000 compounds, 0.02% hits;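 active = lowest replicate activity score at least 50, where 100 means six control SD above control mean; inconclusive = lowest score under 50 but half or more replicates reach 50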;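 note: yeast exposed to compound for 9 h at 30 °C; higher score means more reporter readthrough which indicates perturbed polyadenylation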
NALP1 yeast inh – inhibitors of NALP1 inflammasome in yeast. S. cerevisiae NALP1/ASC/caspase-1 growth, X-gal OD620, 72 h. 280,000 compounds, 0.61% hits. inhibition, % at 10 µM. AID 2071; in the data active = inhibition mostly above about 24%, no sharp cut-off; inactive = mostly below about 32%
NLRP3 yeast inh – blocks the NALP3 inflammasome reconstituted in yeast; Yeast reconstituted NLRP3/ASC/caspase-1, beta-gal luminescence, 24 h; AID 2825; inhibition, % at 10 µM; 330,000 compounds, 0.39% hits;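 active = inhibition of 50% or more; inactive = inhibition below 50%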;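 note: plate controls were induced DMSO wells for no effect and uninduced yeast grown without galactose for full effect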
L major viab – Leishmania major promastigote growth inhibition; Leishmania major promastigotes, resazurin fluorescence viability; inhibition, % at 10 µM; 200,000 compounds, 9% hits; AID 1063;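 note: promastigotes grown with compound for 44 hours at 28 °C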
T cruzi repl – T. cruzi replication inhibition; T. cruzi beta-gal in NIH3T3, luminescence, 90 h; inhibition, % (test concentration not listed); 300,000 compounds, 1.4% hits; AID 1885;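 active = mean inhibition across valid replicates above about 55%, limit read from the data; inconclusive = mean below that limit but half or more replicates reach it; inactive = mean below it, under half of replicates reach it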;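 note: signal also drops with host cell toxicity which is not excluded here; 0% = plate median of DMSO wells and 100% = zero luminescence signal; higher percent means less beta-gal luminescence so fewer parasites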
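Incubation – ≥90 h infection period, 3 h prior cell attachment · System – NIH/3T3 fibroblasts plus reporter T. cruzi · Doses – compound pinned at 50 nL/well, DMSO · Read-out basis – percent inhibition of parasite-derived β-gal signal · Signal – luminescent β-galactosidase signal after 60 min lysis · Also added – 5000 T. cruzi trypomastigotes/well · Medium – Low-serum DMEM with 2% FBS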
Calb FLC – C. albicans growth modulation with fluconazole; C. albicans CaCi-2 (fluconazole-resistant clinical isolate) + fluconazole, Alamar Blue growth, 48 h; growth inhibition, % (concentration not given with the values); 300,000 compounds, 0.57% hits; AID 1979;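 active = growth inhibition above about 58% in most replicates, limit read from the data, passing the limit was not always enough; inconclusive = exactly half the replicates above a set limit; inactive = most replicates below a set limit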;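 note: all wells also contain fluconazole at 8 µg/ml as a sub-toxic cotreatment; 0% = median of DMSO wells and 100% = median of geldanamycin control wells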
Lmaj promast 1uM – L. major promastigote growth inhibition, 1 uM repeat. shares compounds with L major viab. resazurin fluorescence, 48 h. inhibition, % at 1 µM. 1,100 compounds, 13% hits. AID 1258;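 active = inhibition above about 50% in both repeat tests, limit read from the data; inconclusive = one repeat under the set limit, the other over it; inactive = both repeats under the set limit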
NALP3 confirm – confirmation of NALP3 inhibitors in yeast; inhibition, % at 10 µM; shares compounds with NLRP3 yeast inh; yeast expressing human NALP3, luminescence; 1,300 compounds, 81% hits; AID 435006; in the data active = inhibition above about 48%
Casp1 ASC ctr – counter-screen for NALP3 inhibitors: yeast caspase-1-ASC; inhibition, % at 10 µM; shares compounds with NLRP3 yeast inh; AID 488784; 1,000 compounds, 66% hits; yeast expressing Caspase-1-ASC, luminescence counter screen
NALP3 yeast rt – yeast NALP3 inhibition, confirmed on retest | AID 488794 | shares compounds with NLRP3 yeast inh | inhibition, % at 10 µM | yeast expressing human NALP3, luminescence read-out | 1,000 compounds, 53% hits
Active calls of the source: *; ? = inconclusive; · = no result shown; + = active, no number. Many of the other results were omitted from the sample, so hits are more common in it than they were. Cut-off read from the data, not from the text of the source, unless noted: active = inhibition above about 50%; inactive = the rest.

SMILES	PolyA inhibitor	NALP1 yeast inh	NLRP3 yeast inh	L major viab	T cruzi repl	Calb FLC	Lmaj promast 1uM	NALP3 confirm	Casp1 ASC ctr	NALP3 yeast rt
Cc1ccc(N2C(=O)C3N=NN(CC(=O)N4N=C(c5ccccc5)CC4c4ccccc4)C3C2=O)cc1 (stereo unspecified)	-10	-21	65*	1	2	4	·	61*	18	36
COc1ccc2oc(C(=O)NC(C)c3ccccn3)c(C)c2c1 (stereo unspecified)	·	·	20	·	·	·	·	·	·	·
CCOC(=O)c1cc2oc(C(c3nnnn3C3CCCCC3)N3CCOCC3)cc2[nH]1 (stereo unspecified)	·	-14	7	82*	·	·	3	·	·	·
O=Cc1cn(-c2ccccc2)nc1-c1ccc2c(c1)OCCO2	·	-19	50*	96*	·	·	6	57*	52*	60*
COc1ccc(C(=O)NC(=S)NNC(=O)c2cccc(C)c2)cc1	-6	·	51*	·	-1	-2	·	48	49	48
Cc1ccc(Cn2nc(C)c(NC(=O)CSc3nc4c(c(C(F)(F)F)n3)CCc3ccccc3-4)c2C)cc1	-24	43	·	6	21	5	·	·	·	·
CCc1ccc(NC(=O)CSc2nnc(-c3cnccn3)n2C)cc1	1	0	10	·	1	-11	·	·	·	·
C1=C(CCNCC2CCCCC2)CCCC1	11	26	15	92*	·	-2	47	·	·	·
O=C(CCNC(=O)c1ccc(Br)cc1)Nc1ccc(S(=O)(=O)N2CCOCC2)cc1	·	·	10	·	·	·	·	·	·	·
Fc1ccccc1CSc1nnc(-c2cnccn2)n1Cc1ccco1	-22	-13	-133	14	-5	30	·	-33	·	·
OCC[C@@H]1C[C@H](O)[C@@H](O)[C@]2(Cc3ccccc3CCO2)O1	-2	25	16	·	0	6	·	·	·	·
COc1ccc(-c2cc3ccccc3n2CC(O)CN2CCN(CCO)CC2)cc1 (stereo unspecified)	7	7	1	3	-1	1	·	·	·	·
CC(C)n1c(CN(C)c2ccccc2)nc2ccccc21	-26	-7	11	·	-7	-2	·	·	·	·
CCc1ccccc1NC(=O)c1cc(-c2cccs2)on1	-13	28	56*	·	-8	-1	·	65*	59*	60*
C/C(=N\NC(=O)c1ccccc1O)C1C(=O)c2ccccc2C1=O	10	16	87*	12	-8	-4	·	92*	92*	84*
Cc1nc2ccc(C(C(F)(F)F)(C(F)(F)F)C(F)(F)F)cc2[nH]1	-68	40*	95*	100*	50	-18	22	90*	89*	80*
COc1cccc(N2CCN(C(=O)c3ccc(N4C(=O)NC5CC4(C)Oc4ccccc45)cc3)CC2)c1 (stereo unspecified)	2	17	17	73*	-7	5	-10	·	·	·
CC1(C)CC(c2nc(-c3ccc([N+](=O)[O-])cc3)cs2)CCO1 (stereo unspecified)	-15	-3	-107	3	15	-25	·	-16	·	·
CCc1ccc2oc(-c3ccc(OC)cc3)cc(=Nc3c(C)n(C)n(-c4ccccc4)c3=O)c2c1	-20	-4	53*	90*	64*	71*	1	42	54*	43
Cc1c(Cl)sn(-c2ccc(Cl)cc2)c1=O	·	98*	56*	101*	·	·	100*	34	69*	50
Cc1c(Br)c([N+](=O)[O-])nn1CCCC(=O)Nc1sc2c(c1C#N)CCC2	-11	16	9	82*	17	?	-3	·	·	·
CC(=O)NC1(C(F)(F)F)C(=O)Nc2c1c(=O)[nH]c(=O)n2-c1ccccc1 (stereo unspecified)	-15	·	13	·	12	-7	·	·	·	·
CCCSc1nnc(Sc2nnnn2-c2ccccc2)s1	-16	13	58*	88*	55*	18	46	66*	60*	46
COc1cccc(NS(=O)(=O)c2ccc(Br)s2)c1	5	9	53*	0	-18	1	·	63*	47	30
O=[N+]([O-])c1ccc(N/N=C/c2cccc(O)c2O)cc1	-5	14	47	·	40	-27	·	·	·	·
SMILES	PolyA inhibitor	NALP1 yeast inh	NLRP3 yeast inh	L major viab	T cruzi repl	Calb FLC	Lmaj promast 1uM	NALP3 confirm	Casp1 ASC ctr	NALP3 yeast rt
Cc1cc2c(cc1C)CSC(c1ccccc1O)SC2	10	20	59*	97*	-33	13	-9	64*	63*	55*
CCN(CC)CCCOc1nc(C)nc2c1oc1ccccc12	·	14	·	75*	·	·	-4	·	·	·
c1ccc(-c2cc3cc4c(cc3cn2)OCO4)cc1	·	·	55*	·	·	·	·	58*	71*	67*
Nc1nn(S(=O)(=O)c2ccccc2)cc1-c1ccc([N+](=O)[O-])cc1	-9	20	-7	99*	53	6	6	·	·	·
COC(=O)C1Cc2ccccc2CN1S(=O)(=O)c1ccc(F)cc1 (stereo unspecified)	-17	9	-19	·	-9	2	·	·	·	·
Cc1ccc2ccc(S(=O)(=O)NCc3ccccn3)cc2c1	-3	9	3	·	-5	-11	·	·	·	·
O=C(CN1CCC(n2nnc3cc(C(F)(F)F)ccc32)CC1)NCc1cccs1	-1	18	17	79*	5	26	-3	·	·	·
CCOC(=O)Nc1ccc(NC(=O)c2ccccc2F)cc1	5	3	16	-6	-17	-7	·	·	·	·
COC(=O)[C@@H]1CC[C@H](C)[C@@H](c2ccc(C)cc2)N1C(=O)c1ccc(/C=N/OCC[C@@H]2C=C[C@H](OC(C)=O)[C@@H](COC(C)=O)O2)cc1	12	25	3	96*	5	9	-17	·	·	·
O=C(Oc1ccc(Br)cc1C(=S)N1CCOCC1)c1ccc([N+](=O)[O-])cc1[N+](=O)[O-]	0	12	3	·	-8	-2	·	·	·	·
Nc1[nH]nc2nc3ccccc3cc12	14	8	1	-5	-3	-16	·	·	·	·
O=C(Nc1cc(Cl)ccc1-n1cncn1)c1cc(S(=O)(=O)N2CCOCC2)ccc1F	9	11	2	·	9	-6	·	·	·	·
O=C1CC(c2ccccc2Br)c2cc3c(cc2N1)CCC3 (stereo unspecified)	-24	1	23	100*	-19	-9	88*	·	·	·
O=C(CCN1C(=O)C2C3C=CC(C3)C2C1=O)N1CCN(c2ccc([N+](=O)[O-])cc2)CC1 (stereo unspecified)	10	6	16	-10	16	4	·	·	·	·
CC1(C)CC2(CC(c3cccs3)c3cc(Cl)c(O)cc3O2)NC(=S)N1 (stereo unspecified)	-2	8	23	92*	-13	3	-10	·	·	·
COCC1CCCCN1C(=O)c1ccc(OC2CCN(Cc3ccccn3)CC2)cc1 (stereo unspecified)	25	12	22	·	3	-1	·	·	·	·
Cc1[nH]c2ccccc2c1C(c1ccncc1)N1CCN(c2ccccn2)CC1 (stereo unspecified)	6	5	10	30	-14	4	·	·	·	·
O=C(Oc1ccc(Cl)c2cccnc12)c1cccc([N+](=O)[O-])c1	-15	58*	-6	99*	-3	85*	1	·	·	·
CCOC(=O)c1ccc(S(=O)(=O)n2c(=O)oc3ccccc32)cc1	·	·	2	·	·	·	·	·	·	·
COc1ccc(NC(=O)c2ccc(F)c(F)c2)c2ccccc12	-9	30	50*	·	-9	-35	·	61*	27	44

Bioassay records (PubChem)
